Hits are enriched below; roughly 5.7% of the tested compounds scored in any of these assays.
SKKanGAS inh = SKKanGAS growth inhibition | S. pyogenes SKKanGAS, kanamycin growth, BacTiter-Glo, 6 h | inhibition, % at 7.5 µM | 300,000 compounds, 1.3% hits;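 active = mean replicate score, as percent of positive control median, at least 50; inconclusive = mean below 50 but one replicate at or above 50; inactive = mean and every replicate below 50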;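 also: strain carries kanamycin resistance gene driven by streptokinase promoter and grows in 40 µg/ml kanamycin; loss of luminescence reflects streptokinase promoter inhibition or plain growth inhibition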
Mdm2 MdmX PPI = inhibitors of human Mdm2/MdmX interaction. O15151+Q00987. SaOS-2 split-luciferase Mdm2/MdmX complementation, luminescence. inhibition, % at 8 µM. 330,000 compounds, 3% hits;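 active = inhibition of at least 50% at 8 µM in the primary screen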
Target sequence (O15151 whole entry, looked up): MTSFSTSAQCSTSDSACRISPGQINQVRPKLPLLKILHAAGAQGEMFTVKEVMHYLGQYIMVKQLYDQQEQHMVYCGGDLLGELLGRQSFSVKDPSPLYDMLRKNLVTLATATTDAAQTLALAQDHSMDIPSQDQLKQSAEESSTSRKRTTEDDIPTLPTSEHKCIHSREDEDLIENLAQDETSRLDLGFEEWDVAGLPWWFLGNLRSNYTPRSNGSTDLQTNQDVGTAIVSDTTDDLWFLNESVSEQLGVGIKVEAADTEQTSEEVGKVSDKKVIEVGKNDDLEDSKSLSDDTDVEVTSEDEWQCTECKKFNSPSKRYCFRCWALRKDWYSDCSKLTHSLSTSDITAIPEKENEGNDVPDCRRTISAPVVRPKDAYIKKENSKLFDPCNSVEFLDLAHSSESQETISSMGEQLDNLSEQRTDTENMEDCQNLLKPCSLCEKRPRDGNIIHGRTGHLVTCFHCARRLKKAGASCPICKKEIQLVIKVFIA
Target sequence (Q00987 whole entry, looked up): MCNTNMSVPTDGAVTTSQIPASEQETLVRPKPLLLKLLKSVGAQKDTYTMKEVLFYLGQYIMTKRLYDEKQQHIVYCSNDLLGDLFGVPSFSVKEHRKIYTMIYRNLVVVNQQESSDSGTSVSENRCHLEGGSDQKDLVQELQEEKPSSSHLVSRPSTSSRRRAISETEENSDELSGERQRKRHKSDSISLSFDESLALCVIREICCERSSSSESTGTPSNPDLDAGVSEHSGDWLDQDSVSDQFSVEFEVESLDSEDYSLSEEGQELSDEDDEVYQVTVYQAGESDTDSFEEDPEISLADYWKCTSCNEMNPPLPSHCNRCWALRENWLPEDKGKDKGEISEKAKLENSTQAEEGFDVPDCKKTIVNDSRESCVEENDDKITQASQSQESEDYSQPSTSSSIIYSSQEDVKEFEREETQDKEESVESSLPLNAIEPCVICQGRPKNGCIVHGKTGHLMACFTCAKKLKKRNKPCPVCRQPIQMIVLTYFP
Beta cell apopt = blocks beta cell apoptosis; INS-1E cytokine-induced death, ATP luminescence, 48 h; percent of positive-control rescue, neutral wells zero; protection from apoptosis, % (concentration not given with the values); 300,000 compounds, 0.8% hits;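 active = Every replicate reaches about 75%, or at least half do and their mean reaches it too, limit read from the data; inconclusive = At least half of replicates reach the limit but their mean does not; inactive = Under half of replicates reach the limit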;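 also: higher means more ATP so stronger rescue from cytokine killing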
CSC inhib = blocks cancer stem cells; cancer stem cell-like cells viability, luminescence; inhibition, % at 7.5 µM; 300,000 compounds, 1.1% hits; in the data active = inhibition above about 75%; inconclusive = no clear call, values can overlap the other calls; tested in HMLE shEcad cells
Calb FLC = affects C. albicans growth with fluconazole | C. albicans CaCi-2 (fluconazole-resistant clinical isolate) + fluconazole, Alamar Blue growth, 48 h | growth inhibition, % (concentration not given with the values) | 300,000 compounds, 0.57% hits | AID 1979;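 active = growth inhibition above about 58% in most replicates, limit read from the data, passing the limit was not always enough; inconclusive = exactly half the replicates above a set limit; inactive = most replicates below a set limit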;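 also: all wells also contain fluconazole at 8 µg/ml as a sub-toxic cotreatment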
T cruzi repl = T. cruzi replication inhibition. T. cruzi beta-gal in NIH3T3, luminescence, 90 h. inhibition, % (no concentration beside the values). 300,000 compounds, 1.4% hits. AID 1885;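 active = mean inhibition across valid replicates above about 55%, limit read from the data; inconclusive = mean below that limit but half or more replicates reach it; inactive = mean below it, under half of replicates reach it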;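 also: signal also drops with host cell toxicity which is not excluded here; higher percent means less beta-gal luminescence so fewer parasites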
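compound dosing = single 50 nL compound addition per well in DMSO | material = NIH/3T3 host cells with β-galactosidase reporter T. cruzi | input = 5,000 host fibroblasts per well | timing = ≥90 h infection period, 3 h prior cell attachment | read-out basis = percent inhibition of parasite-derived β-gal signal | detection = GalScreen β-gal luminescence, detergent lysis, 60 min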
Mdm2-MdmX conf = human Mdm2/MdmX binding inhibition, confirmed | inhibition, % at 8 µM | luminescent assay | 10,000 compounds, 55% hits | shares compounds with Mdm2 MdmX PPI; in the data active = inhibition above about 40%
Full FLuc ctr = full-length luciferase inhibition in Mdm2/MdmX counter-screen; 6,200 compounds, 77% hits; SaOS-2 full-length luciferase counterscreen, luminescence; shares compounds with Mdm2 MdmX PPI; inhibition, % at 8 µM;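 active = mean inhibition at 8 µM reaching about 37%, which flags the compound as non-specific, limit read from the data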;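 also: p53-null SaOS-2 cells with luciferase driven by a doxycycline-inducible promoter; compound on cells about two nights before reading with doxycycline added after day one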
Hits are given with their value; - = inactive; ? = inconclusive; . = no result given.

SMILES	SKKanGAS inh	Mdm2 MdmX PPI	Beta cell apopt	CSC inhib	Calb FLC	T cruzi repl	Mdm2-MdmX conf	Full FLuc ctr
CCN(CC(=O)Nc1c(F)cccc1F)C(=O)c1nc2nc(C)cc(C)n2n1	.	-	.	.	.	.	.	.
COc1cc(OC)c(OC)cc1/C=N/Nc1nc2ccccc2[nH]1	-	-	-	-	-	-	.	.
Cc1cc(C)c2cc(CN(CCCN(C)C)C(=S)NCc3ccccc3)c(=O)[nH]c2c1	-	53	-	-	-	-	-	.
COc1ccc(-c2cccc(-c3cc(=O)oc4cc5c(cc34)OCO5)c2)cc1	.	53.6	.	.	.	.	-	.
CCOc1cc(N(CC)CC)ccc1/C=C(/C#N)c1nc2ccccc2[nH]1	-	50.6	-	-	-	?	47.4	91.8
CCOc1cccc2sc(N(CCN(C)C)C(=O)c3cc4ccccc4cc3OC)nc12	-	69	-	-	-	-	-	.
CCOc1ccc(S(=O)(=O)n2cnc(C)c2)cc1	-	-	-	-	-	-	.	.
Cc1ccc(-n2cc(C(=O)c3ccc(N4CCN(C)CC4)cc3)nn2)cc1Cl	-	98	-	.	-	-	-	.
C=CC(C)(C)c1c(O)c(CC=C(C)C)c(O)c2c(=O)c3ccc(O)c(O)c3oc12	103	92	107	-	84	?	86	55
COC(=O)c1ccccc1-n1c(C)nc(=O)c(-c2ccccc2)c1C	-	-	-	-	-	-	.	.
COc1cc(OC)c(C(=O)O/N=C(\N)c2ccccc2)cc1OC	-	57	-	-	-	-	-	.
Nc1nc(Cl)cc(N2CCC(c3cc(-c4ccc(Cl)cc4)n[nH]3)CC2)n1	-	84	104	-	-	58	-	.
O=C(NCc1ccco1)c1ccc2c(c1)N(Cc1ccc(Cl)cc1)CCS2	-	-	-	-	-	-	.	.
Cc1ccc(OCc2nnc(N)s2)cc1C	-	-	.	-	-	-	.	.
CCOC(=O)/C(C#N)=C\c1cccnc1	-	-	-	.	-	-	.	.
COc1cc2c(c(OC)c1OC)-c1ccc(NC(=O)c3ccc(F)cc3)c(=O)cc1[C@@H](NC(C)=O)CC2	-	62	-	-	-	-	52	78
NC(=O)CC(NC(=O)Cc1ccc(Br)cc1)c1ccc(NCCc2cccc(F)c2)c([N+](=O)[O-])c1 (stereo not drawn)	-	-	-	-	-	-	.	.
CC[C@@]1(C(=O)OC)N[C@H](CN(C)C(=O)c2ccc(C)cc2)[C@@H]2C(=O)N(C)C(=O)[C@@H]21	.	-	.	.	.	.	.	.
C/C(N)=C(/C#N)C(=O)COC(=O)c1cccc2ccccc12	-	-	-	-	-	-	.	.
CC(=O)N1CCc2cc(S(=O)(=O)N3c4ccccc4CC3C)ccc21 (stereo not drawn)	-	60.6	-	-	-	-	53.8	57.8
O=[N+]([O-])c1cc(C=Nc2cccc3c(O)cccc23)ccc1Cl	-	-	-	.	-	-	.	.
O=C(COC(=O)c1ccc(O)cc1O)Nc1cc(-c2ccccc2)nn1-c1ccccc1	-	-	-	-	-	-	.	.
Cc1cccc(CCN2C(N(C)C)=NC[C@@H]2C)c1	.	-	-	-	.	.	.	.
Cc1cc(C)cc(N2CC(C(=O)NC3CCCCC3)CC2=O)c1 (stereo not drawn)	-	-	-	-	-	-	.	.
CC(C)c1ccc(/C=C2\SC(=S)N(CCC(=O)N3CCCCC3CCO)C2=O)cc1 (stereo not drawn)	-	62	-	-	-	-	50	-
SMILES	SKKanGAS inh	Mdm2 MdmX PPI	Beta cell apopt	CSC inhib	Calb FLC	T cruzi repl	Mdm2-MdmX conf	Full FLuc ctr
COc1ccc(/C=N/NC(=O)c2cc(C)oc2C)cc1OCc1ccccc1	-	61.7	-	-	-	-	-	.
O=C(COC(=O)c1ccc[nH]c1=O)NCCCc1ccccc1	.	-	-	-	.	.	.	.
Cc1ccc2c(c1)cc(C(=O)NCc1ccccc1)n2C	-	85	-	-	-	-	56	52
O=C(Nc1ccc([N+](=O)[O-])cn1)c1cc(-c2cccc(Br)c2)nc2ccccc12	-	-	-	.	-	-	.	.
COc1cc(CNC2CCCCCCC2)cc(Cl)c1OCC(N)=O	-	-	-	-	-	-	.	.
CC(C)N(c1ccccc1)c1ccc(NC(=O)CCl)cc1	-	97	-	-	?	80	99	51
S=C(NNc1ccc2ccccc2c1)NC1CCCCC1	-	64	-	.	-	-	55	-
O=c1c(-c2ccccc2)n[nH]c2ccccc12	-	-	-	-	-	-	.	.
Cn1c(CCN2CCCC2)nc2cc(NS(=O)(=O)c3ccc(Cl)cc3)ccc21	-	69	-	-	-	-	-	.
COc1ccccc1/C=C/C(=O)c1c2c(c(C)[nH]c1=O)CCCC2	.	85	-	.	-	-	99	56
Cc1ccc(S(=O)(=O)NC2CC(C)(C)NC(C)(C)C2)cc1C	-	-	-	-	-	-	.	.
Oc1ccc(N=Nc2n[nH]c(-c3ccccc3)n2)cc1	-	-	-	-	-	-	.	.
COc1ccccc1CCC(=O)N(C)CC(=O)Nc1ccc(Cl)c(C(F)(F)F)c1	-	-	.	-	-	-	.	.
COc1cccc(C2CC(c3c(-c4ccccc4)c4cc(Cl)ccc4[nH]c3=O)=NN2S(C)(=O)=O)c1OC (stereo not drawn)	-	50.3	-	-	-	-	-	69.2
Cc1onc(-c2ccccc2)c1C(=O)OCC(=O)N(CC(C)C)c1c(N)n(Cc2ccccc2)c(=O)[nH]c1=O	-	-	-	-	-	-	.	.
CC(C)c1ccc(NC2CCCN(C(=O)CCn3cnnn3)C2)cc1 (stereo not drawn)	-	-	-	-	-	-	.	.
CC(=O)N1N=C(c2ccccc2)CC1c1cn(Cc2ccccc2)c2ccccc12 (stereo not drawn)	-	59	-	-	-	-	51	47
O=C(CCl)NC1CCCc2ccccc21 (stereo not drawn)	-	58	-	-	-	-	-	.
Cc1[nH]c2ccccc2c1C(c1ccccn1)N1CCCC1 (stereo not drawn)	-	-	-	-	-	-	.	.
CC(=O)Nc1cccc(NC(=O)Cc2ccc3ccccc3c2)c1	-	-	-	-	-	-	.	.
COc1cc(OC)c(NC(=O)C(=O)CC(=O)c2ccc(C)cc2C)cc1Cl	-	51	-	-	-	-	-	81
Cc1sc2ncnc(N3CCC(C(=O)Nc4ccc(Br)cc4Br)CC3)c2c1C	-	57	-	-	-	-	47	87
O=C1CN(C(=O)COc2ccc(Cl)c(Cl)c2)c2ccccc2N1	.	-	.	.	.	.	.	.

Bioassay records from PubChem.
